≈ marks a conversion by molar mass, not a printed value.
Assays:
[1] = target: T1, Carbamoyl-phosphate synthase [ammonia], mitochondrial (Homo sapiens, UniProt P31327); assay: Allosteric inhibition of His-tagged CPS1 (unknown origin) expressed in baculovirus infected Sf21 insect cells assessed as reduction in ADP level preincubated for 20 mins followed by ATP addition measured after 60 mins by ADP-Glo assay
T1 sequence (P31327 whole entry): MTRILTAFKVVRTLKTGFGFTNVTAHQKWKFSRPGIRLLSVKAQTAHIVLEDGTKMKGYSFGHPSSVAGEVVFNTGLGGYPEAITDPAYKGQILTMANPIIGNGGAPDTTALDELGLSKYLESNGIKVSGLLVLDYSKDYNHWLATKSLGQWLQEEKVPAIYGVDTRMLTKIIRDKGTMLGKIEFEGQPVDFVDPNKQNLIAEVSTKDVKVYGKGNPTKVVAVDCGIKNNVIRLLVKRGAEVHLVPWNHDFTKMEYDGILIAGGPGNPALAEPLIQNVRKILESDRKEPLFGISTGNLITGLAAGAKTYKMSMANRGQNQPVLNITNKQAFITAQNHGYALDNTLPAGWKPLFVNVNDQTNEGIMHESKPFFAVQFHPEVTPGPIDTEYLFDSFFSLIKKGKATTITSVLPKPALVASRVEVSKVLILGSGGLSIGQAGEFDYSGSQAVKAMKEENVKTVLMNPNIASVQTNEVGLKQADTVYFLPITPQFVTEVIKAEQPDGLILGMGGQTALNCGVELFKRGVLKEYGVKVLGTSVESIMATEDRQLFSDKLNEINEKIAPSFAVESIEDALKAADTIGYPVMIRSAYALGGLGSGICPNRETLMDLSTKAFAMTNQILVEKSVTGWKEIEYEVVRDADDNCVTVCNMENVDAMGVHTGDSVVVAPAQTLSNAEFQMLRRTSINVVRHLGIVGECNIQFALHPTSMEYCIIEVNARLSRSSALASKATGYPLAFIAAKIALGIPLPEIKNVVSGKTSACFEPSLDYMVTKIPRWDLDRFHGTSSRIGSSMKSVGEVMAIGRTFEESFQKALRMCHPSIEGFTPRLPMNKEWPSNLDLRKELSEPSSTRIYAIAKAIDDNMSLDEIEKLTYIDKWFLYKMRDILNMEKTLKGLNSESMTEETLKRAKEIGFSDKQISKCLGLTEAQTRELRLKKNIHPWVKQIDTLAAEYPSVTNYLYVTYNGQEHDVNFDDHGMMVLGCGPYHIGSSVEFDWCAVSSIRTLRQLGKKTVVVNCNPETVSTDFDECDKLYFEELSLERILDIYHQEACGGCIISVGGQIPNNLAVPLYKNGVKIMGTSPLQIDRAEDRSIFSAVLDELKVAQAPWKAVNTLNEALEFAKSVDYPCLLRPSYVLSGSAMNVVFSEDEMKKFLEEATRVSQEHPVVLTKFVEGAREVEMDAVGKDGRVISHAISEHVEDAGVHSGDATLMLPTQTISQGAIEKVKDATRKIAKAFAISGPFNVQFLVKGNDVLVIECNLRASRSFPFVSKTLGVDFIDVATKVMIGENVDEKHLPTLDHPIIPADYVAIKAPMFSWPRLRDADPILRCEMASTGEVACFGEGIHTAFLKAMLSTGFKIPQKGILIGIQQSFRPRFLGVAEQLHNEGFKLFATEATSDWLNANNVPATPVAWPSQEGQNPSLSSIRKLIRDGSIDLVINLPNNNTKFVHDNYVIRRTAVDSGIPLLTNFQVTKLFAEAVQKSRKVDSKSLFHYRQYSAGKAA
Summary of the method: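 CPS1 activity read as ADP formation in the presence of inhibitor. IC50 taken as the average of at least two experimental replicates (N = 2).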

[2] = target: T1, Carbamoyl-phosphate synthase [ammonia], mitochondrial; assay: Inhibition of CPS1 in human pooled hepatocytes assessed as reduction in urea production measured after 16 hrs in presence of NH4Cl by tecan-plate reader analysis; assay type: cell-based
Summary of the method: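 Primary human hepatocytes given 10 mM NH4Cl together with compound over a concentration series. Urea secreted into the medium measured after 16 h. IC50 derived from the inhibition of urea production.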

[3] = Clearance in human pooled hepatocytes assessed per million cells at 1 uM measured up to 120 mins by LC-MS/MS analysis; assay type: ADME, cell-based, Hepatocyte; conditions: read-out: CLH
[4] = Kinetic solubility in Dulbecco's phosphate buffer saline at pH 7.4 by UPLC analysis; assay type: physicochemical; conditions: Dulbecco's phosphate buffered saline, read-out: Kinetic_solubility
[5] = Apparent permeability across apical to basolateral membrane in human Caco2 cells at 5 uM incubated for 2 hrs by LC-MS/MS analysis; assay type: ADME, cell-based; conditions: Caco-2
[6] = target: Multifunctional protein CAD (Homo sapiens, UniProt P27708); assay: Inhibition of CAD (unknown origin) CSP2 activity expressed in Escherichia coli BL21 (DE3) preincubated for 20 mins followed by ATP addition measured after 60 mins by ADP-Glo assay
Multifunctional protein CAD, sequence (P27708 whole entry): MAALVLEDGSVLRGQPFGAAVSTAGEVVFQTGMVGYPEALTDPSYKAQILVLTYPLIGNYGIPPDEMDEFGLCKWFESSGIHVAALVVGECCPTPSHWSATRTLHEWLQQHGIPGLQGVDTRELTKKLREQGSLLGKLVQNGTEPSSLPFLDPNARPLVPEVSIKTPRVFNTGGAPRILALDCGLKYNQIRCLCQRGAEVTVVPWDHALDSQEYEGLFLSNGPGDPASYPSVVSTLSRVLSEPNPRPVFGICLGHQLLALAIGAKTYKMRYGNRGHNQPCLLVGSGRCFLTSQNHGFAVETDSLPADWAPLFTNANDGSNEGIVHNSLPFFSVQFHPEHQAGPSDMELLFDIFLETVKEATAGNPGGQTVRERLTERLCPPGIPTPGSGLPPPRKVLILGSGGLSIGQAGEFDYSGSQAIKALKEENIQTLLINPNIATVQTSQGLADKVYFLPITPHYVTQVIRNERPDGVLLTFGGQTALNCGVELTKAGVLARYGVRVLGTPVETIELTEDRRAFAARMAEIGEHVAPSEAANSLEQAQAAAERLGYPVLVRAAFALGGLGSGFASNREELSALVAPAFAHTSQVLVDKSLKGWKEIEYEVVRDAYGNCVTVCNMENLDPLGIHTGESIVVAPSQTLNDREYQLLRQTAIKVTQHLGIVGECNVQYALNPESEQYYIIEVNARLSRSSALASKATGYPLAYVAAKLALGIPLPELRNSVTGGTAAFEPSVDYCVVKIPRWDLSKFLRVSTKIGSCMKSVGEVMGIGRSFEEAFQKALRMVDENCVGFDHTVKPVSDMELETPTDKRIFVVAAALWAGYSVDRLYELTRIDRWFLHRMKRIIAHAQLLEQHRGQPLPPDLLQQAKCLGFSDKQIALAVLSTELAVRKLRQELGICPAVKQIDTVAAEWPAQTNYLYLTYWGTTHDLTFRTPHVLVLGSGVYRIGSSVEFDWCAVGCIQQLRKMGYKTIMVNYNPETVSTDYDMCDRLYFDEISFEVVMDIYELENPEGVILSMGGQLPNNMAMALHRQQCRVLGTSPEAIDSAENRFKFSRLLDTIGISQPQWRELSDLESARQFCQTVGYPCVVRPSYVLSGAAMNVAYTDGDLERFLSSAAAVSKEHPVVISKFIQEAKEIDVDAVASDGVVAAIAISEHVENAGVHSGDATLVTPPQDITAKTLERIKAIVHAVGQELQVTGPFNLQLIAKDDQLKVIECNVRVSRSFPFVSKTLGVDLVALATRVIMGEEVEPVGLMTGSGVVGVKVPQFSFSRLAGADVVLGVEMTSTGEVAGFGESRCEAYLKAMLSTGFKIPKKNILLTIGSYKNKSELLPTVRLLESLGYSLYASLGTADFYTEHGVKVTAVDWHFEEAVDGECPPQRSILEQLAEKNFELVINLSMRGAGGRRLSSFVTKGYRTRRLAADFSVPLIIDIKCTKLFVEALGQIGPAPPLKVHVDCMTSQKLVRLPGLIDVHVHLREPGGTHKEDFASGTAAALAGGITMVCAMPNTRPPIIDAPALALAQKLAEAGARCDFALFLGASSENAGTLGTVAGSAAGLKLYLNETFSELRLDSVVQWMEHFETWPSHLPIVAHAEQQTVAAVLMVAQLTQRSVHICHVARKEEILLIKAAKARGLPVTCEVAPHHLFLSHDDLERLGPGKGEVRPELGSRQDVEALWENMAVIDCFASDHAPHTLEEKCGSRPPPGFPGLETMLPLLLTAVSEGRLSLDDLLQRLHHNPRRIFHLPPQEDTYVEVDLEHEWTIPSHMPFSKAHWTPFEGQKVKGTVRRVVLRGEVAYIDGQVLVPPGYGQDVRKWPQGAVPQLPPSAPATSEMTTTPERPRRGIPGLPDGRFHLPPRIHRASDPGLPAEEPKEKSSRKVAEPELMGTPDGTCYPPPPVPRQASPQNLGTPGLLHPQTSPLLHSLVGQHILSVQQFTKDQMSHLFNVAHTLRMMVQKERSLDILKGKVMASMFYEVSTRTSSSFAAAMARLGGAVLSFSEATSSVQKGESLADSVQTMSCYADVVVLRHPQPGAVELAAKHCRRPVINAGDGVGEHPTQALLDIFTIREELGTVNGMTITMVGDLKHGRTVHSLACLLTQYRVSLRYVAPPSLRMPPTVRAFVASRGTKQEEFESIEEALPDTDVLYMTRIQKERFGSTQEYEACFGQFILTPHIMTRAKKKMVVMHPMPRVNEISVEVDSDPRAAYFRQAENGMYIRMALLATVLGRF

Row | SMILES | IC50 [1] | further results
1 | COc1ccc(C(=O)N2[C@H](C)CN(C(=O)c3cc(OC)ccc3F)C[C@H]2C)c(F)c1 | > 66000 nM | 
2 | COc1ccc(C(=O)N2[C@H](C)CN(C(=O)c3ccc4ccn(C)c4c3)C[C@H]2C)c(F)c1 |  | IC50 [2]: Not Active
3 | COc1ccc(C(=O)N2CCCN(C(=O)c3ccc(OC)cc3F)CC2)c(F)c1 | 18900 nM | 
4 | COc1ccc(C(=O)N2[C@H](C)CN(C(=O)c3ccc4cc[nH]c4c3)C[C@H]2C)c(F)c1 | 66 nM | IC50 ([2]; read-out: IC50): 240 nM; hepatocyte CLint at 1 µM [3]: 8.7 µL/min/1e6 cells; solubility kinetic [4]: 148 µM (≈ 60.6 µg/mL); Papp A→B at 2 h, 5 µM [5]: 12.3 ×10⁻⁶ cm/s; IC50 [6]: ≥ 100000 nM
5 | COc1ccc(C(=O)N2CC(C)N(C(=O)c3ccc(OC)cc3F)CC2C)c(F)c1 (stereo not drawn) | 11400 nM | 
6 | COc1ccc(C(=O)N2[C@H](C)CN(C(=O)c3cccc(OC)c3F)C[C@H]2C)c(F)c1 | > 66000 nM | 
7 | COc1ccc(C(=O)N2C[C@@H](C)N(C(=O)c3ccc(OC(C)C)cc3F)[C@H](C)C2)c(F)c1 | 1400 nM | 
8 | COc1ccc(C(=O)N2[C@H](C)CN(C(=O)c3ccc4cc(C)[nH]c4c3)C[C@H]2C)c(F)c1 |  | IC50 ([2]; read-out: IC50): 1000 nM
9 | COc1ccc(C(=O)N2[C@H](C)CN(C(=O)c3ccc4[nH]ccc4c3)C[C@H]2C)c(F)c1 | > 66000 nM | IC50 [2]: Not Active
10 | COc1ccc(C(=O)C2CCN(C(=O)c3ccc(OC)cc3F)CC2)c(F)c1 | 21500 nM | 
11 | COc1ccc(C(=O)N2[C@H](C)CN(C(=O)c3cc(NC(C)=O)ccc3F)C[C@H]2C)c(F)c1 | > 66000 nM | 
12 | CCOc1ccc(C(=O)N2C[C@@H](C)N(C(=O)c3ccc(OC)cc3F)[C@H](C)C2)c(F)c1 | 130 nM | 
13 | COc1ccc(C(=O)N2C[C@@H](C)N(C(=O)c3ccc(F)cc3F)[C@H](C)C2)c(F)c1 | 1300 nM | 
14 | CCOc1ccc(C(=O)N2[C@H](C)CN(C(=O)c3ccc(OC)cc3F)C[C@H]2C)c(F)c1 | 380 nM | 
15 | Cc1csc(NC(=O)C2CCN(C(=O)N(C)Cc3ccccc3)CC2)n1 | 1500 nM | hepatocyte CLint at 1 µM [3]: 35 µL/min/1e6 cells
16 | COc1ccc(C(=O)N2CC3CC2CN3C(=O)c2ccc(OC)cc2F)c(F)c1 | > 66000 nM | 
